# HTRA1 inhibitor – inhibitors of human serine peptidase HTRA1. Q92743. recombinant HTRA1, FP-rhodamine activity-based probe, fluorescence polarization. inhibition, % at 5.96 µM. actives 0.5% (n = 340,000); in the data active = inhibition above about 36%
# PRMT1 inh – PRMT1 (human) inhibition, primary screen; Q99873; recombinant PRMT1, activity-based probe fluorescence polarization; inhibition, % at 2.79 µM; actives 1.3% (n = 370,000); AID 652257;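 active = inhibition above about 21% made by adding two undisclosed values, limit read from the data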
# TCR CD3 inh – inhibitors of human TCR-CD3 interaction; TAMRA-labeled TCR probe fluorescence, biochemical; AID 651800; inhibition, % at 9.4 µM; actives 0.37% (n = 360,000); in the data active = inhibition above about 19%;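 also: recombinant mutant TCR 2C K166C tagged with TAMRA read by polarization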
# SIAE primary – inhibitors of human sialic acid acetylesterase SIAE. SIAE FP-Rh probe binding, fluorescence polarization. inhibition, % at 9.66 µM. actives 0.69% (n = 370,000). AID 1053197;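 active = inhibition above a cutoff: mean of compounds within the control limits plus 3 SD of those, cut at about 17% in these data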
# Target sequence (Q9HAT2 whole entry, looked up): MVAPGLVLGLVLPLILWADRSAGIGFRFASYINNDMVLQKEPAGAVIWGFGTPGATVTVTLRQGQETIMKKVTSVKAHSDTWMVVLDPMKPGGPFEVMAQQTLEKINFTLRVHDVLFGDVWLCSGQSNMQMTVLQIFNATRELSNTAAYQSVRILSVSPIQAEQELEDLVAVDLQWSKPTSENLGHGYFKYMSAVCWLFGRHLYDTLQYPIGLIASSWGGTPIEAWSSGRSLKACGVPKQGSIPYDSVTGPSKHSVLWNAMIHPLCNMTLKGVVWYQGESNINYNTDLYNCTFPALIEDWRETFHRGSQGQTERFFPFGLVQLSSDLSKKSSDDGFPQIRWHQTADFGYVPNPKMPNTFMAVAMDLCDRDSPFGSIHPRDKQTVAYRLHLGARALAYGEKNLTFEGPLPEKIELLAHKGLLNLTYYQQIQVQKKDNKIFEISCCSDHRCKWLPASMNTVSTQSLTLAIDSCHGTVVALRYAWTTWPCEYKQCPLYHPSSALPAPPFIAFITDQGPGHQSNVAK
# ABHD4 inh – ABHD4 (mouse) inhibition, primary FP screen. Q8VD66. purified mABHD4, FP-Rh probe fluorescence polarization. inhibition, % at 8.92 µM. actives 0.54% (n = 370,000). AID 720543;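 active = inhibition exceeding the mean over every tested compound plus 3 SD, cut at about 30% in these data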
#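 Test system: mouse ABHD4 enzyme, wild type. Reagent: FP-Rh fluorescent activity-based probe, added after compound pre-incubation. Timing: pre-incubation 45 min, probe exposure 60 min, at 25 °C. Technique: FP readout, ex 525 nm / em 598 nm. Benchmarks: high control S159A mutant with DMSO, low control median of compound wells.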
# SIAE inh conf – human SIAE inhibition, confirmation | SIAE FP-Rh activity-based probe, fluorescence polarization | inhibition, % at 9.66 µM | shares compounds with SIAE primary | actives 13% (n = 2,300);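 active = mean inhibition of the replicates above the hit cutoff set in the primary screen, cut at about 17% in these data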;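 also: inhibitors lower polarization as more probe stays unbound to SIAE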
# Numbers stand for hits; 0 = inactive; - = no result given. Most compounds without a hit are left out; they make up all but 2.6% or so of the library.
SMILES,HTRA1 inhibitor,PRMT1 inh,TCR CD3 inh,SIAE primary,ABHD4 inh,SIAE inh conf
C[C@H](Cc1ccc(OCC(=O)O)cc1)NC[C@H](O)c1cccc(Cl)c1,-,0,0,0,0,-
Cn1c(CN2CCN(C(=O)COc3ccccc3)CC2)nc2cc([N+](=O)[O-])ccc21,0,0,0,151,0,0
C=C1C(C)C2C(Cc3ccccc3)NC(=O)C23OC(=O)/C=C/C(O)CCCC(C)C/C=C/C3C1O (stereo unspecified),0,0,0,0,0,-
Cc1cc(=O)oc2c(C)c(OCC(=O)N3CCN(Cc4ccccc4)CC3)ccc12,0,0,0,0,0,-
CCCC1(CCO)C(=O)NC(=S)NC1=O,0,0,0,0,0,-
CCN1CCN(CC(=O)c2c(C)n(Cc3ccccc3)c3ccc(OC)cc23)CC1,0,0,0,0,0,-
Nc1ccc(S(=O)(=O)N2CC3CC(C2)c2cccc(=O)n2C3)cc1 (stereo unspecified),0,0,0,17,0,0
N=C1c2ccccc2CN1NC(=O)c1ccco1,0,0,0,0,0,-
Cc1cc(N=Nc2ccccc2C)ccc1N,0,0,0,32,0,0
CC1CN(C(=O)CCC(=O)N2CCC3(CC2)OCCO3)c2cc(Cl)ccc2O1 (stereo unspecified),0,0,0,0,0,-
CC(C)(C)NC(=S)N1CCn2cccc2C1c1cccnc1 (stereo unspecified),0,0,0,21,0,0
NP(=O)(OCC(F)(F)F)Oc1ccc(Cl)cc1 (stereo unspecified),0,0,0,20,0,0
Nc1ccc(N=Nc2ccccc2)cc1,0,0,0,0,0,-
C(#CCN1CCCCC1)COCc1ccccc1,0,0,0,21,0,0
COc1ccc2c(c1)c(C(=O)CN1CCC3(CC1)OCCO3)c(C)n2Cc1ccccc1,0,0,0,68,0,0

# Source: PubChem BioAssay
